According to the array DNA melting data of Ke et al. (doi:10.1101/2024.01.08.574731):

Legend:
[1] = folding enthalpy; higher = less favourable; fluorescence melt of hairpins on a sequencing array, two-state fit; conditions: sodium 0.088 M
Method in brief: (§1)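 Cy3 signals were normalised both to pre-quench Cy3 and to control constructs. They came from library hairpins carrying annealed Cy3 and quencher oligos on a sequenced MiSeq flow cell, imaged in 50 mM Na-HEPES pH 8.0, 25 mM NaCl, in 2.5 °C steps up to 60 °C. Bootstrapped two-state fits gave melting temperature and folding enthalpy, and four replicates were combined by inverse variance. Fitted temperatures were then raised by 9.35 °C to match UV melts.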

[2] = melting temperature; fluorescence melt of hairpins on a sequencing array, two-state fit, raised by 9.35 °C to match UV melts; conditions: sodium 0.088 M
Method in brief: as §1

Sequence | folding enthalpy [1] | Tm [2]
GTGCTCCGAAAGGATCAC (((.(((....))).))) | -133 kJ/mol | 50.2 °C
GTGCTCGAAAGAGACCAC ((((((....)))..))) | -61.2 kJ/mol | 34.4 °C
GTGCTCGAAAGAGATCAC ((((((....)))..))) | -57 kJ/mol | 30.9 °C
GTGCTCGAAAGAGCCAC ((((((....))).))) | -46.9 kJ/mol | 49 °C
GTGCTCGAAAGAGCTCAC ((((((....)))..))) | -45.3 kJ/mol | 42.8 °C
GTGCTCGAAAGAGGCAC ((((((....))).))) | -103 kJ/mol | 55.2 °C
GTGCTCGAAAGAGTCCAC ((((((....)))..))) | -54.9 kJ/mol | 31.8 °C
GTGCTCGAAAGAGTTCAC ((((((....)))..))) | -57 kJ/mol | 34.6 °C
GTGCTCGGAAACAAGCAC (((((.(....).))))) | -133 kJ/mol | 46.2 °C
GTGCTCGGAAACGAGTGC (..((((....))))..) | -101 kJ/mol | 50.4 °C
GTGCTGACGAAAGTCCAC (((..(((....)))))) | -49.9 kJ/mol | 40.8 °C
GTGCTGCGAAAGCAACAC (((.(((....))).))) | -142 kJ/mol | 56.5 °C
GTGCTGGGAAACTAGCAC (((((.(....).))))) | -173 kJ/mol | 54.3 °C
GTGCTTCCGAAAGGACAC (((..(((....)))))) | -92.5 kJ/mol | 39.7 °C
GTGCTTGAAAAAGCAC ((((((....)))))) | -117 kJ/mol | 63.3 °C
GTGCTTGCGAAAGCACAC (((..(((....)))))) | -54.8 kJ/mol | 61.4 °C
GTGGAACCGAAAGGTCAC (((..(((....)))))) | -91.6 kJ/mol | 42.3 °C
GTGGAAGGAAACCTCCAC (((((.(....).))))) | -142 kJ/mol | 44.1 °C
GTGGAAGGAAACTTTCAC (((.(((....))).))) | -138 kJ/mol | 43.2 °C
GTGGACACGAAAGTGCAC (((..(((....)))))) | -75.8 kJ/mol | 45 °C
GTGGACGGAAACGCCCAC ((((.((....)).)))) | -235 kJ/mol | 53.2 °C
GTGGAGGCGAAAGCCCAC (((..(((....)))))) | -71.3 kJ/mol | 52.9 °C
GTGGAGGGAAACCTTCGC (.(.(((....))).).) | -112 kJ/mol | 34.1 °C

Sequence | folding enthalpy [1] | Tm [2]
GTGGAGGGAAACTTCCGC (.(((.(....).))).) | -112 kJ/mol | 35.1 °C
GTGGATGGAAACACCCAC ((((.((....)).)))) | -136 kJ/mol | 44.2 °C
GTGGCAACGAAAGTTCAC (((..(((....)))))) | -29.9 kJ/mol | 27.8 °C
GTGGCCGAAAGGCATCAC ((((((....)))..))) | -49.5 kJ/mol | 39.5 °C
GTGGCCGAAAGGCCTCAC ((((((....)))..))) | -31.3 kJ/mol | 40.4 °C
GTGGCCGAAAGGCGACAC ((((((....)))..))) | -58.6 kJ/mol | 57.4 °C
GTGGCCGAAAGGCTACAC ((((((....)))..))) | -56.3 kJ/mol | 58.2 °C
GTGGCTGGAAACAGCTAC ((.((((....)))).)) | -123 kJ/mol | 53.9 °C
GTGGCTGGAAACAGTCAC (((.(((....))).))) | -154 kJ/mol | 55.1 °C
GTGGCTGGAAACAGTCGC (.(.(((....))).).) | -103 kJ/mol | 47 °C
GTGGCTGGAAACGGCCAC (((((.(....).))))) | -199 kJ/mol | 64 °C
GTGGCTGGAAACGGCTAC ((.((.(....).)).)) | -101 kJ/mol | 44 °C
GTGGCTGGAAACGGTCAC (((.(.(....).).))) | -128 kJ/mol | 44.5 °C
GTGGCTTCGAAAGAACAC (((..(((....)))))) | -37.6 kJ/mol | 29.7 °C
GTGGGAGGAAACTCTCAC (((.(((....))).))) | -164 kJ/mol | 48.7 °C
GTGGGCGCGAAAGCGCAC (((..(((....)))))) | -68.8 kJ/mol | 67.9 °C
GTGGGCGGAAACGCCTGC (..((((....))))..) | -55.3 kJ/mol | 47 °C
GTGGGGGGAAACCCCTGC (..((((....))))..) | -48.2 kJ/mol | 42.3 °C
GTGGGGGGAAACCTCCGC (.((.((....)).)).) | -106 kJ/mol | 45.4 °C
GTGGGGGGAAACTCCCGC (.(((.(....).))).) | -89.7 kJ/mol | 48.8 °C
GTGGGTGGAAACACTCGC (.(.(((....))).).) | -103 kJ/mol | 42 °C
GTGGGTGGAAACATCCAC ((((.((....)).)))) | -135 kJ/mol | 53.5 °C
GTGGGTGGAAACGCCCAC (((((.(....).))))) | -168 kJ/mol | 61.8 °C

Sequence | folding enthalpy [1] | Tm [2]
GTGGGTGGAAACGCTCAC (((.(.(....).).))) | -138 kJ/mol | 40.6 °C
GTGGGTTCGAAAGAACAC (((..(((....)))))) | -113 kJ/mol | 57.4 °C
GTGGTACGAAAGTAGCAC (((.(((....))).))) | -176 kJ/mol | 63.2 °C
GTGGTAGGAAACTGTCAC (((..((....))..))) | -72.4 kJ/mol | 32.9 °C
GTGGTCCGAAAGGATCAC (((.(((....))).))) | -172 kJ/mol | 60.4 °C
GTGGTCGAAAGACAGCAC ((((((....)))..))) | -70.6 kJ/mol | 40.6 °C
GTGGTCGGAAACGGTCAC (((..((....))..))) | -96.2 kJ/mol | 44.2 °C
GTGGTGAAAACCAC (((((....))))) | -114 kJ/mol | 58 °C
GTGGTGGGAAACTGCCAC ((((..(....)..)))) | -122 kJ/mol | 49.1 °C
GTGGTTCCGAAAGGACAC (((..(((....)))))) | -72.3 kJ/mol | 40 °C
GTGGTTCGAAAGAACAC (((.(((....)))))) | -70.2 kJ/mol | 47.8 °C
GTGGTTGGAAACAACCAC (((((((....))))))) | -186 kJ/mol | 65.7 °C
GTGGTTGGAAACAATCGC (.(.(((....))).).) | -97.5 kJ/mol | 35 °C
GTGGTTGGAAACAGCTAC ((.(.((....)).).)) | -97.3 kJ/mol | 33.1 °C
GTGTAACGAAAGTTGCAC (((.(((....))).))) | -138 kJ/mol | 53.6 °C
GTGTAAGCGAAAGCTCAC (((..(((....)))))) | -80.9 kJ/mol | 44.9 °C
GTGTAAGGAAACTTACAC (((((((....))))))) | -177 kJ/mol | 54.2 °C
GTGTAATCGAAAGATCAC (((..(((....)))))) | -100 kJ/mol | 33.8 °C
GTGTACCGAAAGGTCAC (((.(((....)))))) | -128 kJ/mol | 53 °C
GTGTACCGAAAGGTGCAC (((.(((....))).))) | -143 kJ/mol | 65.2 °C
GTGTACGAAAGTACGCAC ((((((....)))..))) | -60.8 kJ/mol | 49.9 °C
GTGTACGAAAGTAGACAC ((((((....)))..))) | -95 kJ/mol | 40.8 °C
GTGTACGAAAGTAGCCAC ((((((....)))..))) | -59.5 kJ/mol | 31.9 °C

Sequence | folding enthalpy [1] | Tm [2]
GTGTACGAAAGTATGCAC ((((((....)))..))) | -74.1 kJ/mol | 35.6 °C
GTGTACGGAAACGCACAC ((((.((....)).)))) | -160 kJ/mol | 49.1 °C
GTGTACGGAAACGTACAC (((((((....))))))) | -141 kJ/mol | 67.2 °C
GTGTACGGAAACGTACGC (.(((((....))))).) | -86.2 kJ/mol | 55.1 °C
GTGTAGACGAAAGTCCAC (((..(((....)))))) | -86.3 kJ/mol | 42.8 °C
GTGTAGGGAAACCTACAC (((((((....))))))) | -172 kJ/mol | 61.5 °C
GTGTAGGGAAACTTACAC (((((.(....).))))) | -89.1 kJ/mol | 42 °C
GTGTATACGAAAGTACAC (((..(((....)))))) | -96.9 kJ/mol | 41.1 °C
GTGTATCCGAAAGGACAC (((..(((....)))))) | -90.2 kJ/mol | 42.2 °C
GTGTATCGAAAGATGCAC (((.(((....))).))) | -175 kJ/mol | 53.6 °C
GTGTCAGGAAACCAACAC ((((..(....)..)))) | -56.4 kJ/mol | 28 °C
GTGTCCGAAAGGAGACAC ((((((....)))..))) | -90.6 kJ/mol | 50.7 °C
GTGTCCGAAAGGATCCAC ((((((....)))..))) | -43.6 kJ/mol | 32.7 °C
GTGTCCGGAAACGGGTAC ((..(((....)))..)) | -83.8 kJ/mol | 42.4 °C
GTGTCGAAAGACAC (((((....))))) | -108 kJ/mol | 68 °C
GTGTCGCGAAAGCGCCAC (((.(((....))).))) | -107 kJ/mol | 57.7 °C
GTGTCGGGAAACTGACGC (.(((.(....).))).) | -103 kJ/mol | 45.5 °C
GTGTCTACGAAAGTACAC (((..(((....)))))) | -55.4 kJ/mol | 38.5 °C
GTGTCTGGAAACAGACGC (.(((((....))))).) | -140 kJ/mol | 54.7 °C
GTGTCTGGAAACAGGCAC (((.(((....))).))) | -140 kJ/mol | 54.5 °C
GTGTGACGAAAGTCTCAC (((.(((....))).))) | -134 kJ/mol | 55.9 °C
GTGTGAGGAAACTTACAC ((((.((....)).)))) | -157 kJ/mol | 43.9 °C
